# Measured values from different studies.
# Each line is one published result; the experiments were not run side by side.
# Target: Serine/threonine-protein kinase PRP4 homolog (PRPF4B, Homo sapiens, UniProt Q13523)
SMILES,test,conditions,remaining binding
COc1cnc(Nc2cccc(S(N)(=O)=O)c2)nc1N1CCN(c2ccccc2)C(=O)C1,"binding, competition with immobilised ligand",1 µM,100%
F[C@@H]1CCN(c2nccc(-c3cnn4ncccc34)n2)C1,binding,1 µM,100%
O=C(Nc1c[nH]nc1C(=O)NC1CCNCC1)c1cc(F)cc(F)c1,"binding, competition with immobilised ligand",1 µM,82%
CC(=O)N1CCC(c2ccc(C(=O)NC(=N)N)cc2C(F)(F)F)CC1,"cell-free assay, competition with immobilised ligand",1 µM,78%
Cc1nn(C)cc1-c1nc2c(N3CCN(Cc4ccc(Cl)cc4)CC3)c(Cl)cnc2[nH]1,"binding, competition with immobilised ligand",1 µM,100%
CN(C)c1ncc(F)c(-c2cnn3ncccc23)n1,binding,1 µM,100%
O=C(c1ccc(Nc2ncc(Cl)c(-c3cc4ccccc4s3)n2)cc1)N1CCC(N2CCCC2)CC1,"binding, competition with immobilised ligand",1 µM,3.7%
O=C(NCc1ncc(C(F)(F)F)cc1Cl)c1ccc2c(c1)C1(CCS(=O)(=O)CC1)[C@@H](C1CC1)N2S(=O)(=O)c1ccc(F)cc1,"cell-free assay, competition with immobilised ligand",1 µM,84%
CN(c1nccc(-c2cnn3ncccc23)n1)C1CC1,binding,1 µM,100%
c1cncc(-c2cccc(Nc3nccc(NC4CCCCC4)n3)c2)c1,"binding, competition with immobilised ligand",10 µM,100%
O=C(NCCCC1CCCCC1)c1ccc(CNC(=O)c2cnn(-c3ccccc3)c2C(F)(F)F)cc1,"cell-free assay, competition with immobilised ligand",0.1 µM,100%
N[C@@H]1CCN(c2nccc(-c3cnn4ncccc34)n2)C1,binding,1 µM,100%
O=C(c1ccc(Nc2nccc(-c3cc4ccccc4s3)n2)cc1)N1CCC(N2CCCC2)CC1,"binding, competition with immobilised ligand",1 µM,6.3%
C[C@@H]1CN(c2cc(-c3nn(C)c4ccc(OC5(C)CC5)cc34)ncn2)C[C@H](C)O1,"cell-free assay, competition with immobilised ligand",1 µM,100%
Cc1cnc(Nc2ccc(C(=O)N3CCC(N4CCCC4)CC3)cc2)nc1-c1cc2ccccc2s1,"binding, competition with immobilised ligand",1 µM,5.2%
CN(CCCC(F)(F)F)c1nccc(-c2cnn3ncccc23)n1,binding,1 µM,100%
Cc1c(NC(=O)c2cc(C(N)=O)nc3cc(F)ccc23)c(C(F)(F)F)nn1Cc1ccc(C(C)(C)C)cc1,"cell-free assay, competition with immobilised ligand",1 µM,73%
CN(C)c1nccc(-c2cnn3ncccc23)n1,binding,1 µM,86%
CN1CCN(c2cnc3c(C4CCN(C(=O)c5ccc(OC(F)(F)F)cc5N)CC4)ncnc3c2)CC1,"cell-free assay, competition with immobilised ligand",1 µM,100%
C[C@@H]1CCN(c2nccc(-c3cnn4ncccc34)n2)C1,binding,1 µM,64%
COc1cnc(Nc2cccc(S(N)(=O)=O)c2)nc1N1CCN(c2ccccc2)CC1,"binding, competition with immobilised ligand",1 µM,90%
O=c1nc(-c2ccccn2)sc2ccccc12,"binding, competition with immobilised ligand",1 µM,71%
